From publication PMC4767723 (Drugs in R&D, 2016)
Like-named read-outs stand apart in the source and are kept apart here.

How the values were obtained:
[1] = format: in vivo, human; conditions: for Change in AUCss on fostamatinib co-administration with OC / Change in Cmax,ss on fostamatinib co-administration with OC: increase in exposure
[2] = Safety and tolerability, all three studies; format: in vivo, human
Summary of the method: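 Healthy subjects. Safety set was everyone given at least one dose of investigational product, with all available data used. Assessed throughout: incidence and severity of adverse events, clinical laboratory data, vital signs, 12-lead ECG and physical examination. AEs were tabulated by MedDRA. In the statin study, single statin doses were given alone and then with fostamatinib in a two-period, fixed-sequence design.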

[3] = tested on: progesterone, luteinizing hormone, follicle-stimulating hormone, sex hormone-binding globulin; experiment: OC interaction study, pharmacodynamics; format: in vivo, human
[4] = tested on: international normalized ratio (INR); experiment: Warfarin interaction study, pharmacodynamics; set-up: species or system human; conditions: in vivo
BCRP = conditions: read-out: half maximal inhibitory concentration (IC50), BCRP; in vitro; ref AstraZeneca, data on file; cited from earlier work
[5] = typical value; not determined in the current studies; cited from earlier work
[6] = for Increase in AUC with fostamatinib / Individual Cmax differences (warfarin alone to warfarin plus fostamatinib): human; for Increase in AUC with fostamatinib / Individual Cmax differences (warfarin alone to warfarin plus fostamatinib) / Individual AUC differences / Prolongation of t½λz: in vivo
[7] = not given; remark: listed apart in the source
[8] = cited from earlier work
[9] = fostamatinib co-administration with OC

For `C#C[C@]1(O)CC[C@H]2[C@@H]3CCc4cc(O)ccc4[C@H]3CC[C@@]21C` [Ethinyl estradiol, ethinyl estradiol], the “AUCss ratio Microgynon + fostamatinib/microgynon alone” value ([1]; geometric LS mean ratio) was 128.2%, the “Cmax,ss ratio Microgynon + fostamatinib/microgynon alone” value ([1]; geometric LS mean ratio) was 134.3% and the “Change in AUCss on fostamatinib co-administration with OC” value [1] was 28%. For the same compound, the “Change in Cmax,ss on fostamatinib co-administration with OC” value [1] was 34%.

For `COc1cc(Nc2ncc(F)c(Nc3ccc4c(n3)N(COP(=O)(O)O)C(=O)C(C)(C)O4)n2)cc(OC)c1OC` [Fostamatinib, fostamatinib], the Tolerability [2] was “well tolerated”, the “Decrease in exposure to follicle-stimulating hormone” value [3, 9] was “≈ 20%” and the “Decrease in exposure to luteinizing hormone” value [3, 9] was “≈ 20%”. The “Luteinizing hormone AUCss ratio Microgynon + fostamatinib/microgynon alone” value ([3]; in vivo) was 83.2%, the “Luteinizing hormone Cmax,ss ratio Microgynon + fostamatinib/microgynon alone” value ([3]; in vivo) was 75.6% and the “Progesterone AUCss ratio Microgynon + fostamatinib/microgynon alone” value ([3]; in vivo) was 104.3%. The “Progesterone Cmax,ss ratio Microgynon + fostamatinib/microgynon alone” value ([3]; in vivo) was 99.8%, the “AUCINR,0–168 ratio Warfarin + fostamatinib/warfarin alone” value [4] was 97.0% and the “INRmax ratio Warfarin + fostamatinib/warfarin alone” value [4] was 89.7%. The IC50 (BCRP) was 50 nM.

In the case of `C#C[C@]1(O)CC[C@H]2[C@@H]3CCC4=CC(=O)CC[C@@H]4[C@H]3CC[C@@]21CC` [Levonorgestrel, levonorgestrel], the “AUCss ratio Microgynon + fostamatinib/microgynon alone” value ([1]; geometric LS mean ratio) is reported as 105.1%, the “Change in AUCss on fostamatinib co-administration with OC” value [1] is reported as 5% and the “Change in Cmax,ss on fostamatinib co-administration with OC” value [1] is reported as −3%.

For `COc1cc(Nc2ncc(F)c(Nc3ccc4c(n3)NC(=O)C(C)(C)O4)n2)cc(OC)c1OC` [R406], the half-life [5] is given as ~ 14 h, the “Cmax,ss, geometric mean” value ([6]; Fostamatinib + warfarin) is given as 557 ng/mL and the “Cmax,ss, geometric mean” value ([1]; Fostamatinib + OC, period 2 day 21) is given as 812 ng/mL. For the same compound, the Increase in exposure (fostamatinib combined with simvastatin) was “≈ 10%”, the Increase in exposure ([7]; fostamatinib combined with rosuvastatin) was “≈ 10%” and the IC50 (BCRP) was 31 nM.

With `CC(=O)C[C@H](c1ccccc1)c1c(O)c2ccccc2oc1=O` [R-Warfarin, R-warfarin] the “Increase in AUC with fostamatinib” value [6] was 18%, the “Individual Cmax differences (warfarin alone to warfarin plus fostamatinib)” value [6] was −16.1 to 22% and the “Individual AUC differences” value [6] was 5.0-33.0%. For the same compound, the “Prolongation of t½λz” value [6] was “approximately 6 h”.

For `CC(C)c1nc(N(C)S(C)(=O)=O)nc(-c2ccc(F)cc2)c1/C=C/[C@@H](O)C[C@@H](O)CC(=O)O` [Rosuvastatin, rosuvastatin], the “Increase in AUC with fostamatinib” value ([7]; human, in vivo) is given as 96%, the “Increase in Cmax with fostamatinib” value ([7]; human, in vivo) is given as 88% and the “absorption (restricted by BCRP)” value [8] is given as 50%.

With `CC(=O)C[C@@H](c1ccccc1)c1c(O)c2ccccc2oc1=O` [S-Warfarin, S-warfarin] the “Increase in AUC with fostamatinib” value [6] was 13%, the “Individual Cmax differences (warfarin alone to warfarin plus fostamatinib)” value [6] was −25.6 to 27% and the “Individual AUC differences” value [6] was 0.0-36.0%. The “Prolongation of t½λz” value [6] was “approximately 6 h”.

For `CCC(C)(C)C(=O)O[C@H]1C[C@@H](C)C=C2C=C[C@H](C)[C@H](CC[C@@H](O)C[C@@H](O)CC(=O)O)[C@H]21` [Simvastatin acid, simvastatin acid], the “Decrease in half-life in the presence of fostamatinib” value (human, in vivo) was “about 1.5 h”, the “Increase in AUC with fostamatinib” value (human, in vivo) was 74% and the “Increase in Cmax with fostamatinib” value (human, in vivo) was 83%.

In the case of `CCC(C)(C)C(=O)O[C@H]1C[C@@H](C)C=C2C=C[C@H](C)[C@H](CC[C@@H]3C[C@@H](O)CC(=O)O3)[C@H]21` [Simvastatin, simvastatin], the “Change in tmax with fostamatinib” value (human, in vivo) is reported as “marginal change”, the “Decrease in half-life in the presence of fostamatinib” value (human, in vivo) is reported as “approximately 3 h” and the “Net apparent reduction in clearance” value (with fostamatinib) is reported as 40.3%.
